Test results taken from ChEMBL document CHEMBL1142893, “Synthesis and biological evaluation of novel 5(H)-phenanthridin-6-ones, 5(H)-phenanthridin-6-one diketo acid, and polycyclic aromatic diketo acid analogs as new HIV-1 integrase inhibitors” (Bioorg Med Chem, 2007).
The source made the active and inactive calls. The rule behind the calls is not given here.

Legend:
[1] = molecular target: T1, Human immunodeficiency virus type 1 integrase (Human immunodeficiency virus 1, UniProt Q7ZJM1); assay: Inhibition of HIV1 integrase strand transfer activity
Summary of the method: (§1)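 Wild-type integrase at 200 nM final was preincubated with inhibitor for 30 min at 30 °C. Reaction buffer: 50 mM NaCl, 1 mM HEPES pH 7.5, EDTA, dithiothreitol, 10% glycerol, 7.5 mM MnCl₂, 0.1 mg/mL BSA, 10 mM 2-mercaptoethanol, 10% DMSO, 25 mM MOPS pH 7.2.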

[2] = molecular target: T1, Human immunodeficiency virus type 1 integrase; assay: Inhibition of HIV1 integrase 3'-end processing activity; summary of the method: as §1
Vero = assay: Cytotoxicity against Vero cells after 3 days; type: cell-based; settings: Chlorocebus sabaeus, 72 h
[3] = tested on: Human immunodeficiency virus 1; assay: Antiviral activity against HIV1 LAI replication in human PBMC after 5 days; type: functional, organism-based; settings: for EC50 / EC90: Human immunodeficiency virus 1, LAI, 120 h
Summary of the method: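 PBMC (10⁷ cells/flask) stimulated 3 days with phytohemagglutinin, then infected with HIV-1 LAI at 100 50% tissue culture infective doses. Cultures were kept 5 days with compound at serial 1-log dilutions. Cells were removed by centrifugation (400g, 10 min, 4 °C), and the clarified supernatant was assayed for reverse transcriptase activity.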

CCRF-CEM = assay: Cytotoxicity against human CEM cells after 6 days; type: cell-based; settings: 144 h; for IC50: Homo sapiens, CCRF-CEM
Summary of the method: (§2)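 Uninfected cells (CEM leukemia cells; PBMC from whole blood of healthy donors) cultured with or without compound for 6 days. Afterwards cells were stained with Trypan blue and counted for proliferation and viability. Values reflect effects on cell growth.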

PBMC = assay: Cytotoxicity against human PBMC after 6 days; type: cell-based; settings: 144 h; for IC50: Homo sapiens, PBMC; summary of the method: as §2
[4] = Selectivity index, ratio of EC50 for HIV1 LAI to IC50 for human PBMC; type: functional
[5] = tested on: Human immunodeficiency virus 1; assay: Antiviral activity against HIV1 LAI replication in MOLT4 cells; type: functional, organism-based; settings: Human immunodeficiency virus 1, LAI, MOLT-4

T1 sequence (Q7ZJM1 whole entry): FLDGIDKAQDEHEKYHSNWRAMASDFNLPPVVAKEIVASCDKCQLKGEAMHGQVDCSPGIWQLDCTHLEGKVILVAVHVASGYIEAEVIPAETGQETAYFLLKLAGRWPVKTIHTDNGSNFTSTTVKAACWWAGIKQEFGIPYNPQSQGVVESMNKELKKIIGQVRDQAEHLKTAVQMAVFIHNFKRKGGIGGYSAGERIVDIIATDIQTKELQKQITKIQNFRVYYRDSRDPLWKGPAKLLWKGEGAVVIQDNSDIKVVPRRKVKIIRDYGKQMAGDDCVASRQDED

| SMILES | IC50 [1] | IC50 [2] | other results |
| --- | --- | --- | --- |
| Cc1cc(C)c2[nH]c(=O)c3ccc(C#N)cc3c2c1 | > 500 µM | > 500 µM | – |
| Cc1cccc2c1[nH]c(=O)c1ccc(C#N)cc12 | 500 µM | > 500 µM | – |
| Cc1cc(C)c2[nH]c(=O)c3cc(C#N)ccc3c2c1 | 333 µM | 300 µM | – |
| O=C(O)C(=O)CC(=O)c1c2ccccc2cc2ccccc12 | 1.7 µM | 54 µM | IC50 (Vero): > 100 µM; EC50 [3]: > 100 µM; EC90 [3]: > 100 µM; IC50 (CCRF-CEM): > 100 µM; IC50 (PBMC): > 100 µM |
| Cc1cc(C)c2[nH]c(=O)c3ccc(C(F)(F)F)cc3c2c1 | > 500 µM | > 500 µM | – |
| Cc1cn([C@H]2C[C@H](N=[N+]=[N-])[C@@H](CO)O2)c(=O)[nH]c1=O [ZIDOVUDINE] | – | – | IC50 (Vero): 50 µM; EC50 [3]: 0.00073 µM; EC90 [3]: 0.019 µM; IC50 (PBMC): > 100 µM |
| O=C(O)C(=O)CC(=O)c1ccc2ccccc2c1 | 7 µM | 54 µM | – |
| O=C(O)C(=O)CC(=O)c1ccc(N2CCOCC2)cc1 | 23 µM | > 100 µM | – |
| Cc1ccc2oc3nc(C)c(C(=O)CC(=O)C(=O)O)cc3c(=O)c2c1 | 16 µM | 92 µM | – |
| CC(=O)Nc1ccc2[nH]c(=O)c3ccccc3c2c1 | 500 µM | > 500 µM | – |
| Cc1cc(C)c2[nH]c(=O)c3ccccc3c2c1 | > 1000 µM | 1000 µM | – |
| O=C(O)C(=O)CC(=O)c1cc2ccccc2c2ccccc12 | 0.38 µM | 9 µM | IC50 (Vero): > 100 µM; EC50 [3]: 83.7 µM; EC90 [3]: > 100 µM; IC50 (CCRF-CEM): 73.1 µM; IC50 (PBMC): 83.5 µM |
| Cc1ccc2cc(C(=O)CC(=O)C(=O)O)ccc2c1 | 3 µM | 11 µM | – |
| Cc1cccc2c1[nH]c(=O)c1ccccc12 | > 1000 µM | > 1000 µM | – |
| O=C(O)C(=O)CC(=O)c1ccc2c(ccc3ccccc32)c1 | 4.8 µM | 23 µM | IC50 (Vero): 10.8 µM; EC50 [3]: 26.6 µM; EC90 [3]: > 100 µM; IC50 (CCRF-CEM): 16.2 µM; IC50 (PBMC): > 100 µM |
| Cc1nc2oc3ccccc3c(=O)c2cc1C(=O)CC(=O)C(=O)O | 35 µM | > 100 µM | – |
| O=C(O)C(=O)CC(=O)c1ccc(Br)c(CC(=O)c2ccccc2)c1 | > 500 µM | > 500 µM | – |
| COC(=O)c1ccccc1-c1ccc(C(=O)CC(=O)C(=O)O)cc1[N+](=O)[O-] | 7 µM | 26 µM | – |
| O=C(O)C(=O)CC(=O)c1ccc2cc3ccccc3cc2c1 | 13 µM | 32 µM | – |
| O=C(O)C(=O)CC(=O)c1ccc2ccc3ccccc3c2c1 | 2.7 µM | 25 µM | IC50 (Vero): > 100 µM; EC50 [3]: 8 µM; EC90 [3]: 72.8 µM; IC50 (CCRF-CEM): 56.4 µM; IC50 (PBMC): 81 µM; Selectivity index [4]: 10 |
| O=C(O)C(=O)CC(=O)c1ccc2ccc3cccc4ccc1c2c34 | 0.53 µM | 7 µM | – |
| O=C(O)C(=O)CC(=O)c1cc(OCc2ccccc2)cc(OCc2ccccc2)c1 | – | – | Activity (Vero): Not Active; Activity [3]: inactive; Activity (CCRF-CEM; human, ccrf-cem): Not Active; EC50 [5]: 5.7 µM; Activity (PBMC; human, pbmc): Not Active |
| Cc1cccc2c1[nH]c(=O)c1ccc(C(F)(F)F)cc12 | 109 µM | 449 µM | – |
| Cc1cccc2c1[nH]c(=O)c1cc(C#N)ccc12 | > 500 µM | > 500 µM | – |
| COC(=O)C(=O)CC(=O)c1ccc(Br)c(CC(=O)c2ccccc2)c1 | > 500 µM | > 500 µM | – |
| COC(=O)C(=O)CC(=O)c1ccc(-c2ccccc2C(=O)OC)c([N+](=O)[O-])c1 | 27 µM | 102 µM | – |
| O=C(O)c1ccc2[nH]c(=O)c3ccccc3c2c1 | 203 µM | > 500 µM | – |
| O=C(O)C(=O)CC(=O)c1ccc2c(c1)[nH]c(=O)c1ccccc12 | 65 µM | 400 µM | – |

Continued, in another order:

| IC50 [1] | IC50 [2] | SMILES | other results |
| --- | --- | --- | --- |
| > 500 µM | > 500 µM | N#Cc1cccc(CNc2ccc3[nH]c(=O)c4ccccc4c3c2)c1 | – |
| 900 µM | > 1000 µM | O=c1[nH]c2ccc(C(F)(F)F)cc2c2ccccc12 | – |
| 100 µM | 500 µM | O=c1[nH]c2ccc(Cl)cc2c2ccccc12 | – |
| 500 µM | > 500 µM | COc1ccc2[nH]c(=O)c3ccccc3c2c1 | – |
| 400 µM | > 500 µM | N#Cc1ccc2[nH]c(=O)c3ccccc3c2c1 | – |
| 78 µM | 225 µM | O=c1[nH]c2ccc(Br)cc2c2ccccc12 | – |
| > 500 µM | > 500 µM | N#Cc1cccc(CN(Cc2cccc(C#N)c2)c2ccc3[nH]c(=O)c4ccccc4c3c2)c1 | – |
| 267 µM | 206 µM | Nc1ccc2[nH]c(=O)c3ccccc3c2c1 | – |
| > 500 µM | > 500 µM | CCNc1ccc2[nH]c(=O)c3ccccc3c2c1 | – |
| 415 µM | > 500 µM | O=c1[nH]c2ccc(S(=O)(=O)c3ccccc3)cc2c2ccccc12 | – |
| > 500 µM | > 500 µM | O=C(Nc1ccc2[nH]c(=O)c3ccccc3c2c1)c1ccccc1 | – |
| > 500 µM | > 500 µM | N#Cc1ccc(CNc2ccc3[nH]c(=O)c4ccccc4c3c2)cc1 | – |
| 62 µM | 500 µM | N#Cc1ccc(CN(Cc2ccc(C#N)cc2)c2ccc3[nH]c(=O)c4ccccc4c3c2)cc1 | – |
